Assay results: ChEMBL document CHEMBL1132441, “Further studies on oxygenated tryptamines with LSD-like activity incorporating a chiral pyrrolidine moiety into the side chain” (J Med Chem, 1999)
Values joined by “and” are separate entries in the source; they are usually repeats but may differ in a detail not shown here. Identical values can stand only once.

Tests used:
[1] = biological target: 5-hydroxytryptamine receptor 2A (Rattus norvegicus) (UniProt P14842); test: Compound was tested for binding affinity at 5-hydroxytryptamine 2A receptor sites in rat cortical homogenate using [125I]-2,5-Dimethoxy -4-iodoamphetamine (DOI).
Chain of 5-hydroxytryptamine receptor 2A (Rattus norvegicus) (P14842 whole entry): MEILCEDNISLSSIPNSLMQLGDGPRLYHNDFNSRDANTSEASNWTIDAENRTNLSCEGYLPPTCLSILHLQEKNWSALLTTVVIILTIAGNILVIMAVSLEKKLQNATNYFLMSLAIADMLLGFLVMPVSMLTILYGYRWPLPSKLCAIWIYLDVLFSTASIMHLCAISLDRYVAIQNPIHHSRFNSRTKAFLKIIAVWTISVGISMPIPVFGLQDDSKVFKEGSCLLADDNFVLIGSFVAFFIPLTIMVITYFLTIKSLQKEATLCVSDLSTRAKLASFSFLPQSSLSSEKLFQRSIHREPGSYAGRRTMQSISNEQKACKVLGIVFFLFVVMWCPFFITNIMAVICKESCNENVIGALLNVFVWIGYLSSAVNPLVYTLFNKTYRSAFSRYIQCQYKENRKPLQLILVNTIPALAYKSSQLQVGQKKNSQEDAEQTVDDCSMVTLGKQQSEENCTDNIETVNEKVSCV
Procedure, shortened: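 Rat frontal cortex membranes were washed in 50 mM Tris-HCl pH 7.4 and preincubated at 37 °C in buffer with EDTA, pargyline, CaCl2 and ascorbate. They were incubated with [125I]DOI and test drug for 15 min at 37 °C, then filtered, and the filters were gamma-counted. Cinanserin (10 µM) defined nonspecific binding. Values come from at least three experiments, each in triplicate.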

[2] = biological target: 5-hydroxytryptamine receptor 2A (Rattus norvegicus, UniProt P14842); test: Compound was tested for binding affinity using [3H]MDL-100,907 at 5-hydroxytryptamine 2A receptor sites in rat cortical homogenate.
Chain of 5-hydroxytryptamine receptor 2A (P14842 whole entry): as above
Procedure, shortened: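 Membranes (200-400 µg protein) from rat frontal cortex homogenate were incubated with 0.2 nM [3H]MDL100907 and competing drug for 15 min at 37 °C. The buffer was Tris-HCl pH 7.4 with EDTA, pargyline, CaCl2 and ascorbate. Bound and free ligand were separated by GF/C filtration and read by scintillation counting. Nonspecific binding was taken with 10 µM cinanserin. […] values come from at least three experiments, each in triplicate.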

Rattus norvegicus [3] = test: Substitution tests were carried out for the compound in DOI- trained rats dosed with 0.12 mg/kg drug and the binding data was reported; format: functional
Rattus norvegicus [4] = test: Substitution tests were carried out for the compound in DOI- trained rats dosed with 0.50 uM/kg drug and the binding data was reported; format: functional
Procedure, shortened: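 Rats trained on DOI (0.4 mg/kg i.p.) versus saline under an FR50 two-lever food schedule received the test drug i.p. in saline 30 min before testing. Quantal scoring used the lever first reaching 50 presses to give %SDL. ED50 and 95% CI were obtained by the Litchfield–Wilcoxon log-probit method when a dose reached ≥80% SDL.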

Rattus norvegicus [5] = test: Substitution tests were carried out for the compound in LSD- trained rats dosed with 0.06 mg/kg drug and the binding data was reported; format: functional
Rattus norvegicus [6] = test: Substitution tests were carried out for the compound in LSD- trained rats dosed with 0.25 uM/kg drug and the binding data was reported; format: functional
Procedure, shortened: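 Rats trained on LSD (0.08 mg/kg i.p.) versus saline under an FR50 two-lever food schedule received the test drug i.p. in 0.9% saline 30 min before the session. The lever first given 50 presses was scored as selected, giving %SDL. ED50 (95% CI) came from Litchfield–Wilcoxon log-probit analysis, and none was calculated where ≥50% of rats were disrupted.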

Rattus norvegicus [7] = test: Percentage of rats selecting the drug liver at dose of 0.03 mg/kg; format: functional
Procedure, shortened: (§1)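 Male Sprague–Dawley rats were trained in a two-lever FR50 food-reinforced task to discriminate LSD (0.08 mg/kg) or DOI (0.4 mg/kg) from saline. Test drugs were given i.p. in 0.9% saline 30 min before the session. The lever first pressed 50 times was scored as selected, and the result is the percentage of rats selecting the drug lever.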

Rattus norvegicus [8] = test: Percentage of rats selecting the drug liver at dose of 0.06 mg/kg; format: functional; procedure, shortened: as §1
Rattus norvegicus [9] = test: Percentage of rats selecting the drug liver at dose of 0.12 mg/kg; format: functional; procedure, shortened: as §1
Rattus norvegicus [10] = test: Percentage of rats selecting the drug liver at dose of 0.23 mg/kg; format: functional; procedure, shortened: as §1
Rattus norvegicus [11] = test: Percentage of rats selecting the drug liver at dose of 0.68 mg/kg; format: functional; procedure, shortened: as §1
Rattus norvegicus [12] = test: Percentage of rats selecting the drug liver at dose of 1.36 mg/kg; format: functional; procedure, shortened: as §1
Rattus norvegicus [13] = test: Percentage of rats selecting the drug liver at dose of 0.16 mg/kg; format: functional
Procedure, shortened: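 Male Sprague–Dawley rats (200-220 g) were trained in a two-lever FR 50 food-reinforced task to discriminate LSD (0.08 mg/kg) or DOI (0.4 mg/kg) from saline. Drugs were given i.p. in 0.9% saline 30 min before the session. Scoring was quantal: the lever first reaching 50 presses counted as selected, and %SDL is the percentage of rats choosing the drug lever.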

Rattus norvegicus [14] = test: Percentage of rats selecting the drug liver at dose of 0.33 mg/kg; format: functional; procedure, shortened: as §1
Rattus norvegicus [15] = test: Percentage of rats selecting the drug liver at dose of 0.65 mg/kg; format: functional; procedure, shortened: as §1
Rattus norvegicus [16] = test: Percentage of rats selecting the drug liver at dose of 0.08 mg/kg; format: functional; procedure, shortened: as §1
Rattus norvegicus [17] = test: Substitution tests were carried out for the compound in LSD- trained rats dosed with 0.02 mg/kg drug and the binding data was reported; format: functional
Rattus norvegicus [18] = test: Substitution tests were carried out for the compound in LSD- trained rats dosed with 0.046 uM/kg drug and the binding data was reported; format: functional
Rattus norvegicus [19] = test: Percentage of rats selecting the drug liver at dose of 0.1 mg/kg; format: functional; procedure, shortened: as §1
Rattus norvegicus [20] = test: Percentage of rats selecting the drug liver at dose of 0.2 mg/kg; format: functional; procedure, shortened: as §1
Rattus norvegicus [21] = test: Percentage of rats selecting the drug liver at dose of 0.4 mg/kg; format: functional; procedure, shortened: as §1
Rattus norvegicus [22] = test: Percentage of rats selecting the drug liver at dose of 0.01 mg/kg; format: functional; procedure, shortened: as §1
Rattus norvegicus [23] = test: Percentage of rats selecting the drug liver at dose of 0.02 mg/kg; format: functional; procedure, shortened: as §1
Rattus norvegicus [24] = test: Percentage of rats selecting the drug liver at dose of 0.04 mg/kg; format: functional; procedure, shortened: as §1

With `CN1CCC(c2c[nH]c3cccc(O)c23)C1` (stereo not given) the K0.5 [1] was 82 nM and the Ki [2] was 440 nM.
Molecule `CN1CCC[C@@H]1Cc1c[nH]c2cc(O)ccc12` has a K0.5 [1] of 13 nM, a Ki [2] of 210 nM and an ED50 (Rattus norvegicus [3]) of 0.11 µmol/kg. It also gave an ED50 (Rattus norvegicus [4]) of 0.47 µmol/kg, an ED50 (Rattus norvegicus [5]) of 0.06 µmol/kg and an ED50 (Rattus norvegicus [6]) of 0.25 µmol/kg. For the same molecule, the SDL (Rattus norvegicus [7]) was 30%, the SDL (Rattus norvegicus [8]) was 40% and 14% and the SDL (Rattus norvegicus [9]) was 64% and 43%. For the same molecule, the SDL (Rattus norvegicus [10]) was 100%.
For `COc1ccc2[nH]cc(C3CCN(C)C3)c2c1` (stereo not given), the K0.5 [1] was 150 nM, the Ki [2] was 1300 nM and the SDL (Rattus norvegicus [11]) was 33% and 14%. It also gave an SDL (Rattus norvegicus [12]) of 50%.
`COc1ccc2[nH]cc(C[C@H]3CCCN3C)c2c1` was tested, and the K0.5 [1] was 9.5 nM, the Ki [2] was 400 nM and the ED50 (Rattus norvegicus [3]) was 0.11 µmol/kg. The ED50 (Rattus norvegicus [4]) was 0.32 µmol/kg, the ED50 (Rattus norvegicus [5]) was 0.14 µmol/kg and the ED50 (Rattus norvegicus [6]) was 0.44 µmol/kg. The SDL (Rattus norvegicus [13]) was 63%, the SDL (Rattus norvegicus [14]) was 82% and 88% and the SDL (Rattus norvegicus [15]) was 100%. For the same molecule, the SDL (Rattus norvegicus [16]; 0.08 mg/kg) was 20% and 43%.
`COc1ccc2[nH]cc(C[C@@H]3CCCN3C)c2c1` was tested, and the K0.5 [1] was 64 nM and the Ki [2] was over 9400 nM.
Work on `COc1ccc2[nH]cc(CCN(C)C)c2c1` [MEBUFOTENIN] yielded a K0.5 [1] of 21 nM and a Ki [2] of 1600 nM.
Molecule `CN1CCC[C@H]1Cc1c[nH]c2cc(O)ccc12` has a K0.5 [1] of 290 nM and a Ki [2] of 4700 nM.
In the case of `CN(C)CCc1c[nH]c2cccc(O)c12` [PSILOCIN], the K0.5 [1] is reported as 6 nM and the Ki [2] is reported as 390 nM.
With `COc1cc(CC(C)N)c(OC)cc1I` (stereo not given) the ED50 (Rattus norvegicus [17]) was 0.12 µmol/kg, the ED50 (Rattus norvegicus [18]) was 0.28 µmol/kg and the SDL (Rattus norvegicus [19]) was 56%. It also gave an SDL (Rattus norvegicus [20]) of 89% and an SDL (Rattus norvegicus [21]) of 100%.
Molecule `CCN(CC)C(=O)[C@@H]1C=C2c3cccc4[nH]cc(c34)C[C@H]2N(C)C1` [LYSERGIDE] has an ED50 (Rattus norvegicus [17]) of 0.012 µmol/kg, an ED50 (Rattus norvegicus [18]) of 0.026 µmol/kg and an SDL (Rattus norvegicus [22]) of 46%. For the same molecule, the SDL (Rattus norvegicus [23]) was 78%, the SDL (Rattus norvegicus [24]) was 81% and the SDL (Rattus norvegicus [16]) was 100%.
